The target of assay [1] is T1, Aurora kinase B (Homo sapiens, UniProt Q96GD4). Put plainly: Inhibition of Aurora B kinase in human HeLa Kyoto cells assessed as effect on distribution of phspho-histone H3 ser10 level incubated for 20 hrs.
Another assay concerns the target T2, Aurora kinase A (Homo sapiens, UniProt O14965).
T2 sequence (O14965 whole entry): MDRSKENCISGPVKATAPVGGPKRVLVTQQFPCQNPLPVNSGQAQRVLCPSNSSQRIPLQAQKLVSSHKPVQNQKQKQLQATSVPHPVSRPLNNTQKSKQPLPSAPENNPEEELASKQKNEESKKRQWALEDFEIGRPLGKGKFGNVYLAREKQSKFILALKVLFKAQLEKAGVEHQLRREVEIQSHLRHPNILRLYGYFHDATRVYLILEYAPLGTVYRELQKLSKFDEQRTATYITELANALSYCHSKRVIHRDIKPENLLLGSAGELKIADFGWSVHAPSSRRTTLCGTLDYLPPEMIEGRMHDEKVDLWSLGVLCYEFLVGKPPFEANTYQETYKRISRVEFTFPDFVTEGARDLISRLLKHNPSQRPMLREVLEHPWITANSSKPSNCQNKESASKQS
Put plainly: Binding affinity to human Aurora A kinase expressed in Escherichia coli BL21 cells incubated for 1 hr by active site directed binding competition assay. In a few lines:
(§1)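 Kinome scan of 456 kinases using an active-site-directed binding competition assay, followed by determination of binding affinities (Kd). Aurora B in this scan was free enzyme without INCENP.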

A further assay deals with T3, Aurora kinase C (Homo sapiens, UniProt Q9UQB9).
T3 sequence (Q9UQB9 whole entry): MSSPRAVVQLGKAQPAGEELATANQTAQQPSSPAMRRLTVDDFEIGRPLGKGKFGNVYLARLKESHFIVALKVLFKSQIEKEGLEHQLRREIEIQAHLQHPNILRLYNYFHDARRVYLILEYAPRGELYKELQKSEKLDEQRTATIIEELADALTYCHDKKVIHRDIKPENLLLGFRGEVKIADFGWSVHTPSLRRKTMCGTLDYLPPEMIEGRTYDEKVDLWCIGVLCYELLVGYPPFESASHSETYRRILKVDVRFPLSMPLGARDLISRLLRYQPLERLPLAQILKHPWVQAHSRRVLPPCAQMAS
Put plainly: Binding affinity to human Aurora C kinase expressed in Escherichia coli BL21 cells incubated for 1 hr by active site directed binding competition assay. In outline:
as §1

In assay [2] the target is T4, Aurora kinase A (Homo sapiens) (UniProt O14965).
T4 sequence (whole entry): T2 sequence (O14965 whole entry)
Put plainly: Inhibition of Aurora A kinase in human HeLa Kyoto cells assessed as induction of defective chromosome alignment during metaphase at 10 uM incubated for 20 hrs. The format is cell-based. In outline: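 HeLa Kyoto cells were treated overnight and stained for pThr288 Aurora A, α-tubulin and DNA. Cells with chromosomes not aligned on the metaphase plate were scored. Experiment repeated twice, SD. Rescue variant: cells transfected with GFP-Aurora A wild-type, Arg137Ala or Trp277Ala before treatment; only highest expressers analysed, ≥100 cells per condition.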

Assay [3] concerns the target Aurora kinase B/Inner centromere protein (Homo sapiens, UniProt Q96GD4). Put plainly: Inhibition of Aurora-B/INCENP (unknown origin) using biotinylated STK2 substrate incubated for 30 mins by HTRF assay. The format is protein-complex assay. In outline: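 Biochemical kinase inhibition was read by HTRF with 20 µM ATP. Aurora B was assayed as its complex with the activator INCENP. For Aurora A, IC50 curves were recorded at different TPX2 concentrations.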

The target in assay [4] is Macrophage colony-stimulating factor 1 receptor (Homo sapiens, UniProt P07333). Put plainly: Binding affinity to auto-inhibited human CSF1R expressed in Escherichia coli BL21 cells incubated for 1 hr by active site directed binding competition assay. In a few lines: as §1
Assay [5] concerns the target Death-associated protein kinase 2 (Homo sapiens, UniProt Q9UIK4). As to the kind of experiment: Binding affinity to human DAPK2 expressed in Escherichia coli BL21 cells incubated for 1 hr by active site directed binding competition assay. In a few lines: as §1
The target of assay [6] is T1, Aurora kinase B. As to the kind of experiment: Binding affinity to human Aurora B kinase expressed in Escherichia coli BL21 cells incubated for 1 hr by active site directed binding competition assay. In a few lines:
as §1

For assay [7], the target named is T5, Mitogen-activated protein kinase kinase kinase 19 (Homo sapiens, UniProt Q56UN5).
T5 sequence (Q56UN5 whole entry): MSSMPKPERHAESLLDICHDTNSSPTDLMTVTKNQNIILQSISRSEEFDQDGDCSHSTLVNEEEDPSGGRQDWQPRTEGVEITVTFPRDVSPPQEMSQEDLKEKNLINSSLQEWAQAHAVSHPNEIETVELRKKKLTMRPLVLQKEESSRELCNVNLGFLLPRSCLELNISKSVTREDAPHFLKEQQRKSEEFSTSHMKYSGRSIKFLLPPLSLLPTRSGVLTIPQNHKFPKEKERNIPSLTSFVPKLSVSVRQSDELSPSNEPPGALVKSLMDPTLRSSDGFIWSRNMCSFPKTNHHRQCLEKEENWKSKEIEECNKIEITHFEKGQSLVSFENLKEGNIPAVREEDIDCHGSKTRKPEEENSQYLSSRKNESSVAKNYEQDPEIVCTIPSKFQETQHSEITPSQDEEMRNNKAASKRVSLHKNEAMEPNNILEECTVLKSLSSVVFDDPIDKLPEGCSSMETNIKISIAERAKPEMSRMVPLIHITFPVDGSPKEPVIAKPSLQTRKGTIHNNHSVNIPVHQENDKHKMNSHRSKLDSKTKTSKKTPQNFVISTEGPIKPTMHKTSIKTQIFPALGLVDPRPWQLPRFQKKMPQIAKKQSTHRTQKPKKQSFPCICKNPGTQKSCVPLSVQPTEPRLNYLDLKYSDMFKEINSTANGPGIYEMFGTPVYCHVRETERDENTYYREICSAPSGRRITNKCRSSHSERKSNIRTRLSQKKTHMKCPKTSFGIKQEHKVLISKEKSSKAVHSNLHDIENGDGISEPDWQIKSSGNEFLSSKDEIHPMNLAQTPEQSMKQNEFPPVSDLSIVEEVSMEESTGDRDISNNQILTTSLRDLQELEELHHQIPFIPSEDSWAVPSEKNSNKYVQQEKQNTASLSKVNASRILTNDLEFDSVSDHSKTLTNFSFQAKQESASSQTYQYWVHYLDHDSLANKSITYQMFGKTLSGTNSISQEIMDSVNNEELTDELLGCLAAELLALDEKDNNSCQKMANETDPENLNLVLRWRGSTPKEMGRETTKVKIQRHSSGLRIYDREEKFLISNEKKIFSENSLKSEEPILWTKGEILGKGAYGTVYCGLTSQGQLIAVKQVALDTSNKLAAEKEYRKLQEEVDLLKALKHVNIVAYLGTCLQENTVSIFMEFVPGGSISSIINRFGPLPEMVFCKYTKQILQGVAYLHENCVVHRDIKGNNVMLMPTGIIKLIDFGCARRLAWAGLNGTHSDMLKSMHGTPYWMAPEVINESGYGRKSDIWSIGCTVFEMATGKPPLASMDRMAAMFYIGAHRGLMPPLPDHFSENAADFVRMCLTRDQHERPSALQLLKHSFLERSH
Put plainly: Binding affinity to human YSK4 expressed in Escherichia coli BL21 cells incubated for 1 hr by active site directed binding competition assay. In a few lines: as §1

The source of these data is ChEMBL document CHEMBL3861974, “Discovery of a Selective Aurora A Kinase Inhibitor by Virtual Screening” (J Med Chem, 2016).

The source made the active and inactive calls. The rule behind the calls is not given here.

T1 sequence (Q96GD4 whole entry): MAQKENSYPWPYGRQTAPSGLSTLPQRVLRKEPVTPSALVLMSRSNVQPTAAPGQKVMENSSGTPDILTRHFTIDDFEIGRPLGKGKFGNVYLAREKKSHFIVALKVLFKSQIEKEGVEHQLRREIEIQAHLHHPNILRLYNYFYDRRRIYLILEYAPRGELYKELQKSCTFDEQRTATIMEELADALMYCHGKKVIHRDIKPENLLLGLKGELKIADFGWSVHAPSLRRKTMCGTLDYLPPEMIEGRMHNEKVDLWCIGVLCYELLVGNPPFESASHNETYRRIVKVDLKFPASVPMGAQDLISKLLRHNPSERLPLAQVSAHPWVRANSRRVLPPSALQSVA
Chain of Macrophage colony-stimulating factor 1 receptor (P07333 whole entry): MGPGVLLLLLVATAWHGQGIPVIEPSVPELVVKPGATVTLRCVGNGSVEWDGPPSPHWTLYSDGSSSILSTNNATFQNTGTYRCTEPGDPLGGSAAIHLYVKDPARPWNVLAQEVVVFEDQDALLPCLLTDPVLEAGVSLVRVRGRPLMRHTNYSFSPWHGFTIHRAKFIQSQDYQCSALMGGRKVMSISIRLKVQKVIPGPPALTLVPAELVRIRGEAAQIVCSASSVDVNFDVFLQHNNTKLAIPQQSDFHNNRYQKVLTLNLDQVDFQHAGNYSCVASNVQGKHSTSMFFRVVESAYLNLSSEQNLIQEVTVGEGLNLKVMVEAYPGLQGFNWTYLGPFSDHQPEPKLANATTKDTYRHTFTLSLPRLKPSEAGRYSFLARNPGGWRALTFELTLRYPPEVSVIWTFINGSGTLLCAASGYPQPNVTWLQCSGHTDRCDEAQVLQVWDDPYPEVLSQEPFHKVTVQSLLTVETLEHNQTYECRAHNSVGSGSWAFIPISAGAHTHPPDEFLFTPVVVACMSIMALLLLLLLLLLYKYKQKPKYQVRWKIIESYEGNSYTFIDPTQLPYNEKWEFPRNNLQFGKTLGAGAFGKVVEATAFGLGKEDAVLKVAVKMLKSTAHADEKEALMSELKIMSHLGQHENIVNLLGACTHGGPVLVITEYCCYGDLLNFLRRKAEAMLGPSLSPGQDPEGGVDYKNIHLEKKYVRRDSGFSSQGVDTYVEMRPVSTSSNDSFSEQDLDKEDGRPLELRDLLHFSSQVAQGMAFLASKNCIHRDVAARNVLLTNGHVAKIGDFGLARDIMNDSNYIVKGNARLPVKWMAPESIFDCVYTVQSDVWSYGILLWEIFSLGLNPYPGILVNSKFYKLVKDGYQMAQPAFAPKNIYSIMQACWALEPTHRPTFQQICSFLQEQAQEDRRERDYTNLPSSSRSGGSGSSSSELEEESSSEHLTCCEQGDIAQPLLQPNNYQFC
Chain of Aurora kinase B/Inner centromere protein (Q96GD4 whole entry): as the sequence (Q96GD4 whole entry) above
Chain of Aurora kinase B/Inner centromere protein (Q9NQS7 whole entry, further chain): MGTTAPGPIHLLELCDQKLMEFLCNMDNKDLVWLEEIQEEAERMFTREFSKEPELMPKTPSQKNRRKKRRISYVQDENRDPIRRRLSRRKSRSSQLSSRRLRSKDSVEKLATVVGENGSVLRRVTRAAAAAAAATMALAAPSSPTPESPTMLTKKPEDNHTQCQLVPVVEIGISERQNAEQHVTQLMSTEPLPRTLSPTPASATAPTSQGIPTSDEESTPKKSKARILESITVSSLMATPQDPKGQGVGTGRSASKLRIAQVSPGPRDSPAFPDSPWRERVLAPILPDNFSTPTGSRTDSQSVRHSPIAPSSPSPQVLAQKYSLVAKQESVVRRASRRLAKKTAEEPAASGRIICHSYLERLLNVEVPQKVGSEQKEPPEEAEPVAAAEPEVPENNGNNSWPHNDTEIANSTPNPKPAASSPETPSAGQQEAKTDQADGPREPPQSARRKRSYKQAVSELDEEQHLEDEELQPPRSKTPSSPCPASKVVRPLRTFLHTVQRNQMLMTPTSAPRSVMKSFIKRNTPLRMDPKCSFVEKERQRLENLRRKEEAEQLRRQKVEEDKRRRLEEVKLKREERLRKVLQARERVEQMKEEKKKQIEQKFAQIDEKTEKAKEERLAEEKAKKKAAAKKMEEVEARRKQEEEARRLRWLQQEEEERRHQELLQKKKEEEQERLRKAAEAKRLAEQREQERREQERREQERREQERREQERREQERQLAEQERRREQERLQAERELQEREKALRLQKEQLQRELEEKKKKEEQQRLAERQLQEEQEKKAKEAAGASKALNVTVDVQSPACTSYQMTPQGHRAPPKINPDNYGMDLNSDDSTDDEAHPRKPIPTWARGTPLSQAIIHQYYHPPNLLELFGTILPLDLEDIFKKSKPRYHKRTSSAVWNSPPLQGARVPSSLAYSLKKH
Chain of Death-associated protein kinase 2 (Q9UIK4 whole entry): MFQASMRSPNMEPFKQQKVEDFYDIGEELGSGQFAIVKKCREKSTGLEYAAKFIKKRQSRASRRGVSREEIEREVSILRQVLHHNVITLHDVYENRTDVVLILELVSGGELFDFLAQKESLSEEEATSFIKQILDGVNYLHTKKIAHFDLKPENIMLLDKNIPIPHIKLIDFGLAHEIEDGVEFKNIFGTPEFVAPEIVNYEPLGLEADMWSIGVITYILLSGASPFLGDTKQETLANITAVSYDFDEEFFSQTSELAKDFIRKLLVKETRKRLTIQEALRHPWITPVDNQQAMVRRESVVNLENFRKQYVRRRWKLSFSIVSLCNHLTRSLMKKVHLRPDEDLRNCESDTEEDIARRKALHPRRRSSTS

`CCc1ccc(/N=C2\S/C(=C\c3ccnc(Nc4ccc(C(=O)O)cn4)c3)C(=O)N2C)cc1`: the IC50 at Aurora kinase B [1] is above 25000 nM; in assay [3], 150 nM. The Kd on Aurora kinase A was 5 nM; at Aurora kinase C, 10.8 nM; in [4] it was 120 nM; in assay [5], 450 nM; at Aurora kinase B [6] it was 10.1 nM; in [7], 2900 nM. Also, in assay [2], the inhibition result is “Active”.

Usually IC50 stands for the point on the concentration scale where inhibition reaches its midpoint. The Kd is a measure of binding affinity in units of concentration.
